pIC50: −log10 of the molar value.

One assay concerns the target PARP1 (Homo sapiens, UniProt P09874). The assay can be described thus: PARP enzymatic assay. It counts as biochemical. The following applies: read-out: IC50 PARP1; dose response 1 nM to 1 mM.
The target in a further assay is T1, PARP3 (Homo sapiens, UniProt Q9Y6F1).
T1 sequence (Q9Y6F1 1-533): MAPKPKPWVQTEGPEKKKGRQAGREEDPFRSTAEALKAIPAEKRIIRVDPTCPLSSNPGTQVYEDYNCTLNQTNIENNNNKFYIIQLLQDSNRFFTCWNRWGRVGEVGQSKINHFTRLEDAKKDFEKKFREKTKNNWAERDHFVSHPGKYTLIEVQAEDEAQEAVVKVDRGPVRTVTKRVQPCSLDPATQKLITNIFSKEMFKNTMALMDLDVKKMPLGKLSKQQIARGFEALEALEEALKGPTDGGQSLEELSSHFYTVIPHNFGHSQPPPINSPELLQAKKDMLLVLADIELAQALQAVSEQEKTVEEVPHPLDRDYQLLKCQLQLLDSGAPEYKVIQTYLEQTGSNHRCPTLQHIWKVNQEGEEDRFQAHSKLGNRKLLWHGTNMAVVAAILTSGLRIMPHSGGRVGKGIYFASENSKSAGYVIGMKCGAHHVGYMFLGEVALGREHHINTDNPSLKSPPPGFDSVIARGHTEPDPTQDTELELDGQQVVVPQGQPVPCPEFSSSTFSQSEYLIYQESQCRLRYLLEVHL
Briefly: PARP enzymatic assay. It is filed as biochemical. The following applies: for PARP3 inhibition at 1 μM: from dose response data; for Inhibition of PARP3, mean (panel): 10 μM, 0 equals no inhibition, 100 total inhibition, N = 5 (Table 5); for pIC50: read-out: IC50 PARP3, dose response 1 nM to 1 mM.

A further assay addresses T2, PARP16 (Homo sapiens, UniProt Q8N5Y8).
T2 sequence (Q8N5Y8 1-322): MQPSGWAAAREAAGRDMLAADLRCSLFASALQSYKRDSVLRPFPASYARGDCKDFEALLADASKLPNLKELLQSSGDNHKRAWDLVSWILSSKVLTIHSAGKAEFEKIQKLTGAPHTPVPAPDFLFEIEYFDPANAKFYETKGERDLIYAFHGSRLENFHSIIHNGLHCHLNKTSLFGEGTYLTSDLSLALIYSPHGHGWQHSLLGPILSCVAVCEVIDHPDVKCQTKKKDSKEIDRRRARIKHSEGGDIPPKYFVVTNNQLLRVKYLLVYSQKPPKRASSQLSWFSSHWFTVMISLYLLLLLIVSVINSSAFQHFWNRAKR
Briefly: Modified PARP enzymatic assay with IRE-1 as substrate, PARP16. It counts as biochemical. Particulars: for pIC50: read-out: IC50 PARP16, dose response 1 nM to 1 mM; for PARP16 inhibition at 1 μM: from dose response data; for Selectivity: greater IC50 potency for PARP16 compared with PARP3: ratio of IC50 values, in vitro.

Assay [1] deals with F508del-CFTR in BHK cells. The assay can be described thus: HTS F508del-CFTR correction assay. It counts as cell-based, hamster. The following applies: 24 h treatment.
Assay [2] relates to F508del-CFTR in BHK cells. Particulars: cited from earlier work.
In the next assay the test system is PARP2. The assay can be described thus: PARP enzymatic assay, PARP2. It counts as biochemical. Particulars: 10 μM; 0 equals no inhibition, 100 total inhibition; N = 5 (Table 5). In outline:
(§1)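 Commercial recombinant PARP2, PARP4, PARP-5a and PARP-5b were assayed with a chemiluminescent universal PARP kit on histone-coated strip wells, following the manufacturer's protocol. Anchored histones served as the ADP-ribosylation substrate. Inhibition was read as loss of chemiluminescent signal.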

In the next assay the target is PARP4 (Homo sapiens, UniProt Q9UKK3). The assay can be described thus: PARP enzymatic assay, PARP4. It counts as biochemical. Particulars: 10 μM; 0 equals no inhibition, 100 total inhibition; N = 5 (Table 5). Summed up: as §1
In a further assay the test system is PARP5. The assay can be described thus: PARP enzymatic assay, PARP5. It is filed as biochemical. The following applies: 10 μM; 0 equals no inhibition, 100 total inhibition; N = 5 (Table 5). In outline:
as §1

The next assay concerns the target T3, TANKYRASE1 (Homo sapiens, UniProt O95271).
T3 sequence (O95271 1-1327): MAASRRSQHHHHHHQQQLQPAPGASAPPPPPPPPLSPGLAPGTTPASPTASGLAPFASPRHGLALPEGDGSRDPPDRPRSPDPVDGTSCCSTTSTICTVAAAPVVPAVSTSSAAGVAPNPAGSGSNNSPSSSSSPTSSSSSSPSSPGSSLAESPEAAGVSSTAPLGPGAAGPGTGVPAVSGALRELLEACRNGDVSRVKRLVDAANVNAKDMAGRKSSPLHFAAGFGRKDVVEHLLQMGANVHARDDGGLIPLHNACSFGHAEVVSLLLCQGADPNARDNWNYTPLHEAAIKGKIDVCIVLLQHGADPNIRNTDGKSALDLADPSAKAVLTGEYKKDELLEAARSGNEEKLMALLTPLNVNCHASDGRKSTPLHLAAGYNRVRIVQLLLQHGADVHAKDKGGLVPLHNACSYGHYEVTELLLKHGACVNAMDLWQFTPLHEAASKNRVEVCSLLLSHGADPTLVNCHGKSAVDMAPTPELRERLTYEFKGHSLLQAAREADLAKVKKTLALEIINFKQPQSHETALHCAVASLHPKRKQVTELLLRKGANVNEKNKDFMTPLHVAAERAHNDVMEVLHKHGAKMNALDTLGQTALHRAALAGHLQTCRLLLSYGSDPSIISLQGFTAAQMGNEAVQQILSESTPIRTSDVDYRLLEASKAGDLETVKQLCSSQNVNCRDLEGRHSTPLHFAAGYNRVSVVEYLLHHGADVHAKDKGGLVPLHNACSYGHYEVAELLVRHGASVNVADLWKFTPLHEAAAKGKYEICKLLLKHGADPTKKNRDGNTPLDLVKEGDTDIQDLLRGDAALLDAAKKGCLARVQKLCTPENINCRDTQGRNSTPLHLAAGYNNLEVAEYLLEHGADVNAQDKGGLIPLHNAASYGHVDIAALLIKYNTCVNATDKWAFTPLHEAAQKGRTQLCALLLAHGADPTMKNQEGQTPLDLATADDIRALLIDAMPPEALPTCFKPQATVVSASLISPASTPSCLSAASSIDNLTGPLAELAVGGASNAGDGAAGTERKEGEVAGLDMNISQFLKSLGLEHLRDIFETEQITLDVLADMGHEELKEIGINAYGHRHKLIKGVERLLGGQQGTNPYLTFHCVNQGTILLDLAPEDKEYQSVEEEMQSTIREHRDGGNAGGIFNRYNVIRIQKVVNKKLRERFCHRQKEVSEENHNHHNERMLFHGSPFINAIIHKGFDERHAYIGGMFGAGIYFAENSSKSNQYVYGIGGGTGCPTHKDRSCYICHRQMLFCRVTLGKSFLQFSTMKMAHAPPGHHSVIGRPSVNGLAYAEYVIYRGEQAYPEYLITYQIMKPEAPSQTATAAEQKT
Briefly: PARP enzymatic assay, TANKYRASE1. It counts as biochemical. The following applies: 10 μM; 0 equals no inhibition, 100 total inhibition; N = 5 (Table 5). In outline: (§2)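 Recombinant human PARP-5a (tankyrase 1) and PARP-5b (tankyrase 2) were obtained commercially. Inhibition was measured with a universal chemiluminescent PARP kit according to the manufacturer's protocol. Anchored histone proteins coated on strip wells served as the ADP-ribosylation substrate.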

The target of a further assay is T4, TANKYRASE 2 (Homo sapiens, UniProt Q9H2K2).
T4 sequence (Q9H2K2 1-1166): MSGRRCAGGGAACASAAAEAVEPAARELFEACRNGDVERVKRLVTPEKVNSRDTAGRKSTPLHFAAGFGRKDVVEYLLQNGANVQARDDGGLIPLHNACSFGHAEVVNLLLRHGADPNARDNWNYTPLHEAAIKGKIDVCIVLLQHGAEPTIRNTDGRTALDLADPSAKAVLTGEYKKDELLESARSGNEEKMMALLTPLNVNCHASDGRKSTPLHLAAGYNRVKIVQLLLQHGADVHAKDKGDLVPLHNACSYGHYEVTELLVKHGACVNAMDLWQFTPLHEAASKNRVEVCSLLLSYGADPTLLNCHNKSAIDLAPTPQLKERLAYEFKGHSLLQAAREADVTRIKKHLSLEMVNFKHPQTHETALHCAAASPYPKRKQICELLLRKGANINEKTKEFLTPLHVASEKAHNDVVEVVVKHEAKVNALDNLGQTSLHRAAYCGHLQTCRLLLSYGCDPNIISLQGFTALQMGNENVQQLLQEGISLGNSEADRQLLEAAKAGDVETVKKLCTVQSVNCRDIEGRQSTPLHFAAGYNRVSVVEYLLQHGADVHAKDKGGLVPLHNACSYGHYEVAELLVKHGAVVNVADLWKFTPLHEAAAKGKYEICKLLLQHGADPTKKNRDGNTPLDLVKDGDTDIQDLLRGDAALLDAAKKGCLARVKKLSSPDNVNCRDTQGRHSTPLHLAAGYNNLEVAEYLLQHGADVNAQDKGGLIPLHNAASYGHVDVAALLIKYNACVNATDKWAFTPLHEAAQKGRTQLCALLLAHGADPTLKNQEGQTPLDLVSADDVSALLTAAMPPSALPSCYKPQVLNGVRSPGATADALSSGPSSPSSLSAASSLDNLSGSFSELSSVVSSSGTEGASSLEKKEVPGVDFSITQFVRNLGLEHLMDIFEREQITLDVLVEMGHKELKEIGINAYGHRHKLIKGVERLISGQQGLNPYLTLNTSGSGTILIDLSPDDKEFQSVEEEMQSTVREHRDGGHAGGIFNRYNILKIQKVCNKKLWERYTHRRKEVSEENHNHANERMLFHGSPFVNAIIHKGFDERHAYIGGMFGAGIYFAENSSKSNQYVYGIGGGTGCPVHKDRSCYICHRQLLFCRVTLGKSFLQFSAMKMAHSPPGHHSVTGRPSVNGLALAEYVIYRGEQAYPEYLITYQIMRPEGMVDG
Briefly: PARP enzymatic assay, TANKYRASE 2. It counts as biochemical. The following applies: 10 μM; 0 equals no inhibition, 100 total inhibition; N = 5 (Table 5). In outline:
as §2

Assay [3] concerns F508del-CFTR in BHK cells. Briefly: FMP functional F508del-CFTR correction assay. It counts as cell-based, hamster. The following applies: 1 μM each, 24 h pretreatment, forskolin + genistein, BHK cells (Figure 2C). In outline:
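BHK cells expressing F508del-CFTR were seeded at 25 000 cells per well and treated with test compound (1 μM) for 24 h, then washed with PBS. Cells were loaded with a voltage-sensitive oxonol-derived FLIPR dye plus quencher in low-chloride gluconate/HEPES buffer (pH 7.4) containing genistein (50 μM) for 5 min at room temperature. Forskolin (10 μM) was added, and the mean initial fluorescence rate (Vmax) was expressed as % of VX809 response.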

Setting [4] is: 1 μM each, BHK cells (Figure 2B).
Setting [5] is: 10 μM each, BHK cells (Figure 2A).

Chain of PARP1 (P09874 whole entry): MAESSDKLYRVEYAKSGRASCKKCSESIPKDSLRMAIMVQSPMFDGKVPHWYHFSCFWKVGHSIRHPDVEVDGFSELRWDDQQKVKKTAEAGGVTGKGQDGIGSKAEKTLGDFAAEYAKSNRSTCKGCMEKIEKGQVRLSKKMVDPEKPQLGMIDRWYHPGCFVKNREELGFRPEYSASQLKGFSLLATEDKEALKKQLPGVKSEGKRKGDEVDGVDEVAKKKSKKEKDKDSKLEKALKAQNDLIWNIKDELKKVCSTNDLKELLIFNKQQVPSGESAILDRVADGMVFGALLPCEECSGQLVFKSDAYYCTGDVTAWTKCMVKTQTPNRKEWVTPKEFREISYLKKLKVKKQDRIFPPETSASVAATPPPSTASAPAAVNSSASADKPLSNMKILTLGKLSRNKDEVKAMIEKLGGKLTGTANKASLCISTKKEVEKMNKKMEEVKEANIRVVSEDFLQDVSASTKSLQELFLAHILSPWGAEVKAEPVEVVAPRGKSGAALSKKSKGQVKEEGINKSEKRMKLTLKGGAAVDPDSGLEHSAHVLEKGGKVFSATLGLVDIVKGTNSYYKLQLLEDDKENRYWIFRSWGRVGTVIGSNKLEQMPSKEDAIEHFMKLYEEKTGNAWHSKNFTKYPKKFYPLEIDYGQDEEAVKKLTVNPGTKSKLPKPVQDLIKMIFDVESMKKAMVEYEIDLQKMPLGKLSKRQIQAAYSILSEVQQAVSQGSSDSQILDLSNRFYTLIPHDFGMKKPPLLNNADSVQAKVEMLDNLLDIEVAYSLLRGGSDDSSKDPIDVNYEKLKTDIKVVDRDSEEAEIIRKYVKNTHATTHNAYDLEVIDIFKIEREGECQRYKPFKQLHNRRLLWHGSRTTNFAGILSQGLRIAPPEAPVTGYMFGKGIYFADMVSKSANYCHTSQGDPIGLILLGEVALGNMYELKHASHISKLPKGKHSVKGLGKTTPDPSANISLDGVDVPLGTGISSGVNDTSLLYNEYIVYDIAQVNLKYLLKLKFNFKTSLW
Chain of PARP4 (Q9UKK3 whole entry, species assumed): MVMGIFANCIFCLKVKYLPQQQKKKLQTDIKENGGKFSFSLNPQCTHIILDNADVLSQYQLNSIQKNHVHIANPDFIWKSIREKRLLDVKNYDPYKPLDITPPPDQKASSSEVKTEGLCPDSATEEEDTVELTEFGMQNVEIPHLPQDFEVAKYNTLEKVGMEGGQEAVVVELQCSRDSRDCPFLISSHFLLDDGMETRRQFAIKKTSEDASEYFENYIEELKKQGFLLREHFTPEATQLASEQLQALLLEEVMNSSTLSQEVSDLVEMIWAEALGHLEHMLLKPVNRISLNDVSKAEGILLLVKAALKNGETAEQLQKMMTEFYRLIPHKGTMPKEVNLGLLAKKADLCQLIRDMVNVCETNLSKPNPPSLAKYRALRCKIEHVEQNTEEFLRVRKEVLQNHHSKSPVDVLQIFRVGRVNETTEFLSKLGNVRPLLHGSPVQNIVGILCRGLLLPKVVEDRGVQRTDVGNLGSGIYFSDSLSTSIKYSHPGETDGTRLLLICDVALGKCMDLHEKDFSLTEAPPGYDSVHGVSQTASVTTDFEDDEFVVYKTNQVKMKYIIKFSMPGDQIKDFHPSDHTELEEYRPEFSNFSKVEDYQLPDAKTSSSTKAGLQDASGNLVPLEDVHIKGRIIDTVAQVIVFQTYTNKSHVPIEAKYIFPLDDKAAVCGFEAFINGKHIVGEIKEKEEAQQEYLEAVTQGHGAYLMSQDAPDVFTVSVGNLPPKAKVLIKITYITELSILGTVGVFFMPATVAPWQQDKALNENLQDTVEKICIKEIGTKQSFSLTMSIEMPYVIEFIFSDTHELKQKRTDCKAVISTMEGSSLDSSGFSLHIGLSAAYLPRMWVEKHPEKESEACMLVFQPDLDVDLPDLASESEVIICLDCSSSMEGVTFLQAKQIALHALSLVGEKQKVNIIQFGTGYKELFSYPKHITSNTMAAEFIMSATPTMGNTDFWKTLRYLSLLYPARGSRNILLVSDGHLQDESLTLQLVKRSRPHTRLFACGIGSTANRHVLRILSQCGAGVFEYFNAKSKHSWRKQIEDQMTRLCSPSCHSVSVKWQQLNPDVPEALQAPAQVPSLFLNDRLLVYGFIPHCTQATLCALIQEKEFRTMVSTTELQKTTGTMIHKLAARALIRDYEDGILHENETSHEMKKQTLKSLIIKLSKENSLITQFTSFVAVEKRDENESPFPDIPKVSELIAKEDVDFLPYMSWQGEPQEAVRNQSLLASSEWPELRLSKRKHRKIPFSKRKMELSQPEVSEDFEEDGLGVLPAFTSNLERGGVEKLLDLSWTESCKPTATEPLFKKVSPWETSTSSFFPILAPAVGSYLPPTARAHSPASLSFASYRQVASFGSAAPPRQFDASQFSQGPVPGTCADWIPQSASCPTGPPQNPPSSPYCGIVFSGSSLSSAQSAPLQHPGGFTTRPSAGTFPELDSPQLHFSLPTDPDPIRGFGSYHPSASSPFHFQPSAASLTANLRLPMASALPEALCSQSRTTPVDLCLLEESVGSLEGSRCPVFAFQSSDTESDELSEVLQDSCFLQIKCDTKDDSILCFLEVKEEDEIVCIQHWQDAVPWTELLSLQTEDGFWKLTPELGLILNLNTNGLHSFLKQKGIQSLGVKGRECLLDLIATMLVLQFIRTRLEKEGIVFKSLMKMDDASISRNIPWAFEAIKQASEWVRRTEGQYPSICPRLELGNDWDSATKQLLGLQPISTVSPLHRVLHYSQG

With `O=C1NCC(c2ccccc2)C(O)c2ccccc21` (racemic) [compound 5, (±)-5-hydroxy-4-phenyl-2,3,4,5-tetrahydro-1H-benzo[c]azepin-1-one], the pIC50 on PARP1 was 4.70; on PARP3, 5.51; at PARP16, 3.53. The “Increase in relative PARP3/PARP16 IC50 potency compared with latonduine A (1)” value at PARP3 came out at 768 fold. Further, on PARP3, the “PARP3 inhibition at 1 μM” value came out at 39%. Also, on PARP3, the “Inhibition of PARP3, mean (panel)” value is given as 95.6. Further, the “Selectivity: greater IC50 potency for PARP3 compared with PARP16” value on PARP3 (ratio of IC50 values, in vitro) was found to be 96 fold. Also, the figures for the “F508del-CFTR corrector activity (surface expression) in HTS assay” value (“F508del-CFTR corrector activity” for short) in [1] (setting [4]) and in assay [1] (setting [5]) were “neither 5 or 6 alone shows corrector activity” and “neither compound 5 or 6 alone gives F508del-CFTR correction”, respectively.

Regarding `O=C1NCC(c2ccccn2)C(O)c2cc(Cl)c(Cl)cc21` (racemic) [compound 6, (±)-7,8-dichloro-5-hydroxy-4-(pyridin-2-yl)-2,3,4,5-tetrahydro-1H-benzo[c]azepin-1-one], the pIC50 on PARP1 is 4.75. Besides, on PARP3, the “Inhibition of PARP3, mean (panel)” value is reported as 25.8 and the pIC50 was 4.13. Also, on PARP16, the “PARP16 inhibition at 1 μM” value was determined as 81%, the “Selectivity: greater IC50 potency for PARP16 compared with PARP3” value (“Selectivity … with PARP3” below) was 205 fold and the pIC50 was 6.44. Further, the “F508del-CFTR corrector activity” value in [1] (setting [4]) is on record as “neither 5 or 6 alone shows corrector activity”. Besides, the “F508del-CFTR corrector activity” value in assay [1] (setting [5]) is reported as “neither compound 5 or 6 alone gives F508del-CFTR correction”.

As to `Nc1nc2c(c(C(=O)O)n1)-c1c([nH]c(Br)c1Br)C(=O)NC2` [compound 2, latonduine B], in assay [2], the “EC50 in the F508del-CFTR trafficking screening assay” value was “low nanomolar”.

For latonduine A [compound 1], the pIC50 on PARP1 was 4.61. Besides, at PARP3, the “PARP3 inhibition at 1 μM” value was determined as 37%; the “Inhibition of PARP3, mean (panel)” value is recorded as 83.7; the pIC50 is 5.47. Besides, at PARP16, the “PARP16 inhibition at 1 μM” value is 79%, the “Selectivity … with PARP3” value was found to be 8 fold and the pIC50 is 6.37. Further, the “Selectivity … with PARP3” value on PARP16 (listed as Latonduine A (1)) was “≈ 8 fold”. For the same compound, the “Inhibition of PARP2, mean (panel)” value in the assay with PARP2 is recorded as 21.6. For the same compound, on PARP4, the “Inhibition of PARP4, mean (panel)” value came to 18.3. Besides, the “Inhibition of PARP5, mean (panel)” value with PARP5 stood at 9.9. In addition, on TANKYRASE1, the “Inhibition of TAN1, mean (panel)” value turned out to be 11.7. Besides, the “Inhibition of TAN2, mean (panel)” value at TANKYRASE 2 stood at 10.1. In addition, the “Functional F508del-CFTR correction in FMP assay” value in assay [3] was “generates functional CFTR correction”. For the same compound, in [2], the “EC50 in the F508del-CFTR trafficking screening assay” value is on record as “low nanomolar”.

The pIC50 is the IC50 on a negative log10 scale, so that one unit is a factor of ten.
